What is called Ki is the equilibrium dissociation constant of an inhibitor or competing ligand from its target. Low values mean tighter binding, high ones weaker binding.

This passage reports Ki results from ChEMBL document CHEMBL1141227, “Rhodamine-labeled 2beta-carbomethoxy-3beta-(3,4-dichlorophenyl)tropane analogues as high-affinity fluorescent probes for the dopamine transporter” (J Med Chem, 2005).

What all share (assay type): cell-based, COS-7
The target in experiment [1] is Sodium-dependent noradrenaline transporter (Homo sapiens, UniProt P23975). The experiment in a line: Displacement of [3H]dopamine from human NET expressed in COS7 cells. The method, boiled down: (§1)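 Ki derived from inhibition of radiolabelled substrate uptake into COS-7 cells transiently expressing hDAT or hNET ([3H]dopamine) or hSERT ([3H]5-HT). […] Three to six experiments in triplicate, mean with SE interval.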
Sodium-dependent noradrenaline transporter, sequence (P23975 whole entry): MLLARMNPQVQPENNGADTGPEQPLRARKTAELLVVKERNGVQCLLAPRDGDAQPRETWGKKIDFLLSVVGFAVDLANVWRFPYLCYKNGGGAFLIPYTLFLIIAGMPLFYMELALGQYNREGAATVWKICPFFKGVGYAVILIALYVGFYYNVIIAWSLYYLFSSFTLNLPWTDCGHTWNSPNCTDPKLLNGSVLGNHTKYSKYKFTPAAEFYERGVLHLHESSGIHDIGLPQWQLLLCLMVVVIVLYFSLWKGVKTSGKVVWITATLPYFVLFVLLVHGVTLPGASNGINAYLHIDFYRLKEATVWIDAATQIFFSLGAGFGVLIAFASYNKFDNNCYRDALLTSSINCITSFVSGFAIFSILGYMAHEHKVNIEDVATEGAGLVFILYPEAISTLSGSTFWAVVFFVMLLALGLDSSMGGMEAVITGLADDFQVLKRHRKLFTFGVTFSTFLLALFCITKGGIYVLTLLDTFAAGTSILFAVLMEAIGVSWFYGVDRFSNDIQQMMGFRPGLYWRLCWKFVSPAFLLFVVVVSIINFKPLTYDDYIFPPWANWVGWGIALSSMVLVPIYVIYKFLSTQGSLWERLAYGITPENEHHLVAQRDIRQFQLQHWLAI
On the technique in general: In a radioligand displacement assay an active substance lowers the binding of a labelled ligand.

Experiment [2] deals with T1, Sodium-dependent dopamine transporter (Homo sapiens, UniProt Q01959). The experiment in a line: Displacement of [3H]dopamine from human DAT expressed in COS7 cells. A digest of the protocol: as §1
T1 sequence (Q01959 whole entry): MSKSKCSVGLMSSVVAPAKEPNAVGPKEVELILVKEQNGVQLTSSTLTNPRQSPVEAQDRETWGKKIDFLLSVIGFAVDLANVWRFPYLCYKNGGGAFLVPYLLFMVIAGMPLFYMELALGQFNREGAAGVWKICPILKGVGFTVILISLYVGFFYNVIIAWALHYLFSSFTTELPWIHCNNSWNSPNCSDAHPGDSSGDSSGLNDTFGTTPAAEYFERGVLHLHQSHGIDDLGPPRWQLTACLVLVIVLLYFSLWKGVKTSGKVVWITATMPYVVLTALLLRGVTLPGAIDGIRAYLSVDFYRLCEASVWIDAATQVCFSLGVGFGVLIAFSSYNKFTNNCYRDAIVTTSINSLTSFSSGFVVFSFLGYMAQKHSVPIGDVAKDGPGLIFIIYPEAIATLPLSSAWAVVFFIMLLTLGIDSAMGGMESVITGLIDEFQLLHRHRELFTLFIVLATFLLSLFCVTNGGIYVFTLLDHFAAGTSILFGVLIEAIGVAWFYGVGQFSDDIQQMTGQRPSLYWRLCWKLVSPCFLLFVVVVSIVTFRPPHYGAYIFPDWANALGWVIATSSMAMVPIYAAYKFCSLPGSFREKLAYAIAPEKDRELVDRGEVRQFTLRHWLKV
In experiment [3] the target is Sodium-dependent serotonin transporter (Homo sapiens, UniProt P31645). The experiment in a line: Displacement of [3H]5HT from human SERT expressed in COS7 cells. The method, boiled down:
as §1

Experiment [4] concerns the target T1, Sodium-dependent dopamine transporter. Briefly: Displacement of [3H]CFT from human DAT expressed in COS7 cells. A digest of the protocol:
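Competition binding on intact COS-7 cells transiently expressing hDAT, with [3H]CFT (2β-carbomethoxy-3β-(4-fluorophenyl)tropane) as radioligand. Ki from nonlinear regression, using a KD for [3H]CFT determined in parallel. Mean of two to three experiments in triplicate, with SE interval.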

Sodium-dependent serotonin transporter, sequence (P31645 whole entry): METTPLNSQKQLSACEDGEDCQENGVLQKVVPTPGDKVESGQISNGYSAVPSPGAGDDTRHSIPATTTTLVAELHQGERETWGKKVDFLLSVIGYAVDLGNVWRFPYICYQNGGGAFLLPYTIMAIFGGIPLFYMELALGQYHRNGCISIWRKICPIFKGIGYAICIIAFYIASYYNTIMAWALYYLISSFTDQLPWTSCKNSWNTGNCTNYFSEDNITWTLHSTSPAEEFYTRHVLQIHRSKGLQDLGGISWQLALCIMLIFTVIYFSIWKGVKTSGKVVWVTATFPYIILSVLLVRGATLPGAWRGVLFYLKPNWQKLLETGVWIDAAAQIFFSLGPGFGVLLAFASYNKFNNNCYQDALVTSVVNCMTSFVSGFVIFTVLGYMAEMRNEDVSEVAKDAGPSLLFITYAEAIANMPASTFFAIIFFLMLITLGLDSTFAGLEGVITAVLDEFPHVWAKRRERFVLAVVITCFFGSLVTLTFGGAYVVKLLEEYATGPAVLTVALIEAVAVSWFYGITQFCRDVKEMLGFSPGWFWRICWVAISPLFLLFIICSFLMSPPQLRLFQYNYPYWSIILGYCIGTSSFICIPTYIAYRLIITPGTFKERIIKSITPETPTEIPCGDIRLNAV

Regarding `CCN(CC)c1ccc2c(-c3ccc(S(=O)(=O)NCCCCCC(=O)NCCOC(=O)[C@@H]4C5CCC(C[C@@H]4c4ccc(Cl)c(Cl)c4)N5C)cc3S(=O)(=O)[O-])c3ccc(=[N+](CC)CC)cc-3oc2c1` (some centres undefined), the Ki was 177 nM in experiment [1], 72 nM in experiment [2], 1490 nM in experiment [3] and 27 nM in experiment [4].
In the case of `CCN(CC)c1ccc2c(-c3ccc(S(=O)(=O)NCCCCCC(=O)NCCN4C5CCC4[C@@H](C(=O)OC)[C@@H](c4ccc(Cl)c(Cl)c4)C5)cc3S(=O)(=O)[O-])c3ccc(=[N+](CC)CC)cc-3oc2c1` (some centres undefined), the Ki in experiment [1] stood at 194 nM; in experiment [2], 62 nM; in experiment [3], 392 nM; in experiment [4] it was 18 nM.
As for `CCN(CC)c1ccc2c(-c3ccc(S(=O)(=O)NC[C@H]4CC[C@H](C(=O)NCCN5C6CCC5[C@@H](C(=O)OC)[C@@H](c5ccc(Cl)c(Cl)c5)C6)CC4)cc3S(=O)(=O)[O-])c3ccc(=[N+](CC)CC)cc-3oc2c1` (some centres undefined), the Ki in experiment [1] was 627 nM; in experiment [2] it was 436 nM; in experiment [3] it was 705 nM.
Take `COC(=O)[C@@H]1C2CCC(C[C@@H]1c1ccc(Cl)c(Cl)c1)N2C` (some centres undefined): the inhibition constant Ki in experiment [1] is 5 nM; in experiment [2], 2.3 nM; in experiment [3], 12 nM; in experiment [4] it was 0.2 nM.
Take `COC(=O)[C@@H]1C2CCC(C[C@@H]1c1ccc(Cl)c(Cl)c1)N2CCNC(=O)CCCN1CCCc2cc3c(cc21)C(C)(C)C1=CC(=[N+](C)C)C=CC1=C3` (some centres undefined): the Ki came to 308 nM in experiment [1], 250 nM in experiment [2], 227 nM in experiment [3] and 50 nM in experiment [4].
